These results are taken from PMC11276401 (RSC Advances, 2024).

Structures are written as SMILES. Several values for one entry are separate records, joined by “and”; a condition that tells them apart may be missing. Equal entries are not always repeated.

One assay concerns MIAPACA. Put plainly: SRB assay, in vitro anticancer activity. Format: cell-based. Particulars: Homo sapiens, MIA PaCa-2, 48 h, read-out: GI50 MIAPACA.
The next assay has as its system MCF-7. Put plainly: SRB assay, in vitro anticancer activity. Format: cell-based. Particulars: Homo sapiens, MCF7, 48 h, read-out: GI50 MCF-7. (In general: Sulforhodamine B stains cellular protein and so reports cell mass.)
For the next assay, the system named is HeLa. Put plainly: SRB assay, in vitro anticancer activity. Format: cell-based. Particulars: Homo sapiens, 48 h, read-out: GI50 HeLa.
A further assay has as its system bovine brain tubulin. Put plainly: Tubulin polymerization assay. Format: biochemical. Particulars: read-out: Tubulin polymerization inhibition IC50; 2 mg/mL tubulin, 37 °C.
Assay [1] deals with caspase 3/7, 8, and 9 in HeLa, MCF-7 and MIA PaCa2 cancer cells. Put plainly: Caspase 3/7, 8 and 9 activation, values not assigned to a caspase or cell line. Format: cell-based, human. The following applies: MCF-7 and MIA PaCa2 cells, assignment and concentration not clear.
For the next assay, the system named is HeLa and MIAPACA. Put plainly: SRB assay, range stated over two cell lines. It counts as cell-based. Particulars: Homo sapiens, read-out: GI50 against HeLa and MIAPACA.
Assay [2] concerns caspase 3/7 in MCF-7 cells. Put plainly: Caspase-Glo 3/7 activation assay. Particulars: 20 μg ml^−1, 24 h. Format: cell-based, human. In outline: (§1)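 Caspase 3/7 activation in the named human cancer cells is expressed as percent activation after treatment with the test compound. Podophyllotoxin is run alongside as the positive control.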
For assay [3], the system named is caspase 3/7 in MIA PaCa2 cells. Put plainly: Caspase-Glo 3/7 activation assay. It counts as cell-based, human. The following applies: 20 μg ml^−1, 24 h. In outline: as §1
A further assay relates to MCF-7, HeLa and MIAPACA. Put plainly: SRB assay, range stated over three cell lines. It counts as cell-based. Particulars: Homo sapiens, read-out: GI50 against three cell lines. In outline:
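Human MCF-7, HeLa and MIA PaCa-2 cancer cell lines are exposed to the test compounds, with podophyllotoxin as positive control. Growth inhibition is reported as GI50.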

For assay [4], the system named is caspase 3/7 in HeLa cells. Put plainly: Caspase-Glo 3/7 activation assay. Format: cell-based, human. The following applies: 20 μg ml^−1, 24 h. In outline:
as §1

The term GI50 denotes the concentration that inhibits growth by half. For `COc1cc([C@@H]2c3cc4c(cc3[C@@H](OCc3cc(-c5ccc(F)cc5)no3)[C@H]3COC(=O)C23)OCO4)cc(OC)c1OC` (some centres unmarked) [Compound 6h], the GI50 in the assay on MIAPACA came out at 13100 ± 3270 nM; with MCF-7 it was 4870 ± 790 nM; with HeLa, 6120 ± 1080 nM.
One may read the IC50 as the midpoint of a concentration-inhibition curve. With `COc1cc([C@@H]2c3cc4c(cc3[C@@H](OCc3cc(-c5cc(Cl)cc(Cl)c5)no3)[C@H]3COC(=O)C23)OCO4)cc(OC)c1OC` (some centres unmarked) [Compound 6m], the values for the GI50 in the assay with MIAPACA, in the assay with MCF-7 and in the assay with HeLa were 2330 ± 180 nM, 360 ± 170 nM and 2190 ± 840 nM, respectively. In the assay on bovine brain tubulin, the IC50 was 3790 nM. The “caspase 3/7, 8, and 9 activations” value in assay [1] was 44.8% and 53.4% and 65.0% and 63.0% and 41.9% and 51.7%.
For `COc1cc([C@@H]2c3cc4c(cc3[C@@H](OCc3cc(-c5cccc(C)c5)no3)[C@H]3COC(=O)C23)OCO4)cc(OC)c1OC` (some centres unmarked) [Compound 6c], the GI50 with MIAPACA was 4670 ± 1930 nM; in the assay with MCF-7, 3920 ± 820 nM; in the assay on HeLa, 3830 ± 1540 nM.
Regarding `COc1cc([C@@H]2c3cc4c(cc3[C@@H](OCc3cc(-c5cccc(Cl)c5)no3)[C@H]3COC(=O)C23)OCO4)cc(OC)c1OC` (some centres unmarked) [Compound 6k], the results for the GI50 in the assay with MIAPACA, in the assay on MCF-7 and in the assay on HeLa were 18300 ± 2870 nM, 3150 ± 430 nM and 9680 ± 3120 nM, respectively.
The matching figures for `COc1cc([C@@H]2c3cc4c(cc3[C@@H](OCc3cc(-c5ccc(Br)cc5)no3)[C@H]3COC(=O)C23)OCO4)cc(OC)c1OC` (some centres unmarked) [Compound 6g]: 6840 ± 2010 nM, 4320 ± 830 nM and 7480 ± 690 nM.
Consider `COc1cc([C@@H]2c3cc4c(cc3[C@@H](OCc3cc(-c5ccc([N+](=O)[O-])cc5)no3)[C@H]3COC(=O)C23)OCO4)cc(OC)c1OC` (some centres unmarked) [Compound 6j], for which the GI50 in the assay on MIAPACA is 1540 ± 180 nM; in the assay on HeLa and MIAPACA, 1030 to 1540 nM; in the assay with MCF-7, 230 ± 120 nM; with HeLa, 1110 ± 290 nM. The half-inhibitory concentration (IC50) in the assay with bovine brain tubulin was found to be 1320 nM. Further, the “caspase 3/7 activation” value in [2] was found to be 90.1%.
In the case of `COc1cc([C@@H]2c3cc4c(cc3[C@@H](OCc3cc(-c5ccc(Cl)cc5)no3)[C@H]3COC(=O)C23)OCO4)cc(OC)c1OC` (some centres unmarked) [Compound 6f], the GI50 worked out at 3140 ± 320 nM with MIAPACA, 2130 ± 370 nM with MCF-7 and 3050 ± 1020 nM in the assay with HeLa.
For `COc1cc([C@@H]2c3cc4c(cc3[C@@H](OCc3cc(-c5cc(C)cc(C)c5)no3)[C@H]3COC(=O)C23)OCO4)cc(OC)c1OC` (some centres unmarked) [Compound 6d], in that order: 2280 ± 290 nM, 1340 ± 230 nM and 2740 ± 520 nM.
As for `COc1cc([C@@H]2c3cc4c(cc3[C@H](O)[C@H]3COC(=O)[C@H]23)OCO4)cc(OC)c1OC` [Podophyllotoxin, podophyllotoxin, reference compound], the GI50 is 510 ± 120 nM in the assay with MIAPACA; 510 to 740 nM with HeLa and MIAPACA; 310 ± 190 nM in the assay on MCF-7; 310 to 510 nM with MCF-7, HeLa and MIAPACA; 740 ± 230 nM with HeLa. Further, in the assay on bovine brain tubulin, the IC50 is 840 nM. For the same compound, the “caspase 3/7 activation” value in [3] was 88.6%; in assay [4], 86.9%; in assay [2] it was 91.9%.
